Sampled rows, rich in hits. Any-hit rate of the full collection: about 4%.
UPR XBP1 act – adaptive UPR (XBP1) activation | activation, % at 20 µM | 0.33% of 330,000 active | CHO-XBP1 luciferase reporter, IRE1-XBP1 UPR activation, luminescence; percent of tunicamycin response, DMSO as zero | AID 463104;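 active means versus positive control, 20 µM dose yields 30% or more activation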
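Material – CHO cell line with stable XBP1 luciferase reporter · Buffer or medium – F12 plus 10% FBS · Compound – single point, 20 µM final compound, 1% DMSO · Schedule – 16-18 h cell attachment at 37 °C, then 6 h compound exposure · Signal – Steady-Glo luminescence read · Benchmarks – high control tunicamycin 10 µg/mL final, low control DMSO vehicle only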
Mdm2 MdmX PPI – disrupts the human Mdm2-MdmX interaction; O15151+Q00987; SaOS-2 split-luciferase Mdm2/MdmX complementation, luminescence; inhibition, % at 8 µM; 3% of 330,000 active; AID 485346;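 active means inhibition of at least 50% at 8 µM in the primary screen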
Exocytosis inh – lytic granule exocytosis inhibition | TALL-104 LAMP-1 surface exposure, flow cytometry; cells stimulated with thapsigargin and PMA | inhibition, % at 10 µM | 0.66% of 360,000 active;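 active means inhibition above about 55%, limit read from the data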
ABHD5-PLIN5 inh – inhibitors of human ABHD5-perilipin-5 interaction. Q00G26+Q8WTS1. Split G. princeps luciferase complementation, luminescence, 4 h. inhibition, % at 4 µM. 0.78% of 360,000 active;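 active means inhibition above the mean inhibition across every tested compound plus 3 SD, cut at about 22% in these data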
Target sequence (Q00G26 whole entry, looked up): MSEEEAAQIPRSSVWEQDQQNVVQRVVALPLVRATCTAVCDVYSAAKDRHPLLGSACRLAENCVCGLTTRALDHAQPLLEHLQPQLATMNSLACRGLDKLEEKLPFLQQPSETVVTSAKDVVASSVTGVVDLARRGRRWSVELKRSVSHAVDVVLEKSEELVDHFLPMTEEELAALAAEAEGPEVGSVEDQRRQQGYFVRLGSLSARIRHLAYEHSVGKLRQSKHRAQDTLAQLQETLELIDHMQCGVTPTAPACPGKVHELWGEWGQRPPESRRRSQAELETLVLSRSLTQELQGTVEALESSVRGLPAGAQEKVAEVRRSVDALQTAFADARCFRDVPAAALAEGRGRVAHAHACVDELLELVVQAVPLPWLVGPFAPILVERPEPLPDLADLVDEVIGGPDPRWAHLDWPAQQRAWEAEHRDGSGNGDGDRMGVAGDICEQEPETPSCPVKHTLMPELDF
Target sequence (Q8WTS1 whole entry, looked up): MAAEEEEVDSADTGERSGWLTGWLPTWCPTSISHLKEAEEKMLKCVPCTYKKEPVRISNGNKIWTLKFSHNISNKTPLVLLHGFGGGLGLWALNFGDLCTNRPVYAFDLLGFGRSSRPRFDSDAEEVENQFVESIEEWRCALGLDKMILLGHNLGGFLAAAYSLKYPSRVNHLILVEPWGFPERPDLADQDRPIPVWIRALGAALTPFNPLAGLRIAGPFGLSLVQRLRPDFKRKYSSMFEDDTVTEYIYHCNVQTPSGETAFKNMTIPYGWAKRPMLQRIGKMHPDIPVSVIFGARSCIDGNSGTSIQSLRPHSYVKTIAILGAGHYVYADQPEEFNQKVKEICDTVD
CHOP UPR activ – apoptotic UPR (CHOP) activation. CHO-CHOP luciferase reporter, luminescence; percent of tunicamycin response over DMSO baseline. activation, % at 10 µM. 0.34% of 330,000 active;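 active means at 10 µM dose, activation of 40% or more, normalized to positive control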
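System: CHO-CHOP luciferase reporter cell line; amount: 500 cells/well; buffer or medium: F12 medium containing 10% fetal bovine serum; incubation: 6 h compound exposure at 37 °C after overnight seeding; measured by: luciferase luminescence after 10 min with Steady-Glo reagent; evaluation: % reporter activation, DMSO baseline versus tunicamycin full activation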
Mdm2-MdmX conf – human Mdm2/MdmX binding inhibition, confirmed. shares compounds with Mdm2 MdmX PPI. luminescent assay. inhibition, % at 8 µM. 55% of 10,000 active. AID 489028; in the data active means inhibition above about 40%
FLuc counter – inhibits full-length luciferase, flagging false Mdm2/MdmX hits; shares compounds with Mdm2 MdmX PPI; SaOS-2 full-length luciferase counterscreen, luminescence; inhibition, % at 8 µM; 77% of 6,200 active; AID 504607;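 active means mean inhibition at 8 µM reaching about 37%, which flags the compound as non-specific, limit read from the data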;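 further: p53-null SaOS-2 cells with luciferase driven by a doxycycline-inducible promoter; compound on cells about two nights before reading with doxycycline added after day one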
Each line names hits and unclear results; the compound was inactive in the other large screens (follow-up assays come after a bar, where shown).

CSc1nc2ccccc2cc1/C=C(\C#N)c1cccc(Cl)c1	Mdm2 MdmX PPI 57.1 | Mdm2-MdmX conf 56.0 | FLuc counter 57.8
C/C(=N\NC(=O)c1ccccc1O)c1ccc(NC(=O)Cc2ccccc2)cc1	Mdm2 MdmX PPI 51 | Mdm2-MdmX conf inactive
CCCCCn1c2c(c(=N)c3ccccc31)CCC2	Mdm2 MdmX PPI 60 | Mdm2-MdmX conf inactive
Cc1ccc(C(=O)CSc2nnc(-c3ccc4[nH]c(C)c(C)c4c3)o2)cc1C	Mdm2 MdmX PPI 51.4 | Mdm2-MdmX conf inactive
CCn1c(SC/C=C/c2ccccc2)nnc1-c1cccs1	none
Cc1cccc(C)c1Nc1c(-c2ccccn2)nc2ccccn12	Mdm2 MdmX PPI 77 | Mdm2-MdmX conf 58 | FLuc counter 41
COCCn1c(C)cc(C(=O)CSc2nnnn2C2CCCC2)c1C	Mdm2 MdmX PPI 72 | Mdm2-MdmX conf 80 | FLuc counter 79
Cc1ccc(NC(=O)CN(C)C(=O)CCOc2ccccc2C)cc1	none
CN(C)CCN(C(=O)/C=C/c1cccs1)c1nc2c(F)cc(F)cc2s1	Mdm2 MdmX PPI 69.4, Exocytosis inh 64.8 | Mdm2-MdmX conf 41.9 | FLuc counter inactive
CCc1cccc(C)c1NC(=O)CSc1nnc(-c2cc3cc(Br)ccc3o2)n1CC	none
COCCOc1cc(NC(=O)CS(=O)CC(=O)N(C)C)c(Cl)cc1Cl (stereo not given)	none
O=C(C(Cc1ccccc1)n1cccc1)N1CCN(c2ccccc2)CC1 (stereo not given)	none
C#CCN(C[C@H]1[C@H](OC(=O)Nc2cccs2)[C@H](OC(=O)Nc2cccs2)C[C@H]2C(=O)N(c3ccccc3)C(=O)[C@@H]12)S(=O)(=O)c1ccc(C)cc1	none (no result: UPR XBP1 act, Mdm2 MdmX PPI, CHOP UPR activ)
C/C(=N\Nc1cccc(Cl)c1)c1ccncc1	none
CCOc1cc(/C=N\NC(=O)c2ccc(NC(=O)C(C)(C)C)cc2)ccc1OC(=O)c1ccc(C)cc1	none
C/C(=N\NC(=S)NCCc1ccccc1)c1cccs1	none
COc1ccc2c(c1)CCCC(Br)C2=O (stereo not given)	none (no result: UPR XBP1 act, Mdm2 MdmX PPI, CHOP UPR activ)
CCCN1CCN(C(=O)Cn2ncc3c([nH]c4ccc(C)cc43)c2=O)CC1	none
CCCCCCCCNC(C)C(O)c1ccc(SC(C)C)cc1 (stereo not given)	Mdm2 MdmX PPI 95.1 | Mdm2-MdmX conf inactive
Cc1ccc(-n2c(Cc3cccn3C)nnc2SCC(=O)Nc2ccc3c(c2)OCO3)cc1	none
COc1ccc(NC(=O)COc2cc(C)cc(C)c2)cc1S(=O)(=O)N1CCCCC1	Mdm2 MdmX PPI 61.7 | Mdm2-MdmX conf 74.6 | FLuc counter 51.3
CCOC(=O)/C(C#N)=C/c1cc2ccccc2nc1Cl	none
O=C1CSC(=S)N1Cc1cccnc1	Mdm2 MdmX PPI 94 | Mdm2-MdmX conf 80 | FLuc counter 50
CCOc1cc(N2CCOCC2)c(OCC)cc1NC(=O)COC(=O)c1cc2ccccc2cc1O	none
Cc1ccc(S(=O)(=O)n2nc(-n3c(C)ccc3C)c3c(F)cccc32)c2ccccc12	Mdm2 MdmX PPI 50 | Mdm2-MdmX conf inactive
Cc1cc(C)c2nc(NNC(=O)c3cc(-c4cccs4)nc4ccccc34)sc2c1	Mdm2 MdmX PPI 76.5 | Mdm2-MdmX conf 67.8 | FLuc counter 56.8
CC(=O)NC(c1ccc(C)cc1)c1cc([N+](=O)[O-])c2cccnc2c1O (stereo not given)	Mdm2 MdmX PPI 68.4 | Mdm2-MdmX conf 68.0 | FLuc counter inactive
Cc1cc2cc(CN(CC3CCCO3)C(=S)NCc3ccco3)c(=O)[nH]c2cc1C (stereo not given)	none
C[C@H](CO)N1C[C@H](C)[C@@H](CN(C)S(=O)(=O)c2ccccc2)Oc2c(NC(=O)Nc3ccc(C(F)(F)F)cc3)cccc2C1=O	none
O=c1cc(-c2c(F)c(F)c(F)c(F)c2F)oc2c(F)c(F)c(F)c(F)c12	Mdm2 MdmX PPI 100 (no result: Exocytosis inh, ABHD5-PLIN5 inh) | Mdm2-MdmX conf 99 | FLuc counter inactive
Cc1ccc2c(c1)c1c(n2CC(O)CNC2CCCC2)CCCC1 (stereo not given)	Mdm2 MdmX PPI 56.5 | Mdm2-MdmX conf inactive | FLuc counter 77.2
Cc1ccc(NS(=O)(=O)c2ccc3c(c2)n(C)c(=O)n3C)c(C)c1	none
CCC1C(=NO)C(CC)C(c2ccccc2)NC1c1ccccc1 (stereo not given)	Mdm2 MdmX PPI 51.9 | Mdm2-MdmX conf inactive
CC/C(=N/Nc1cccc(Cl)c1)c1cnnc(SC)n1	Mdm2 MdmX PPI 54 | Mdm2-MdmX conf inactive | FLuc counter 71
C=CCc1cccc(C2Nc3ccccc3C(=O)N2O)c1O (stereo not given)	Mdm2 MdmX PPI 72 | Mdm2-MdmX conf inactive
N#C/C(=C\c1c(Cl)cccc1Cl)c1nc2ccccc2o1	Mdm2 MdmX PPI 82 | Mdm2-MdmX conf inactive
Cc1ccsc1CNc1ncnc2ccc(-c3c(C)noc3C)cc12	Mdm2 MdmX PPI 94 | Mdm2-MdmX conf 69 | FLuc counter 52
CC(=O)c1nn(-c2cccc(Br)c2)cc1C(=O)c1ccccc1	none
COc1cccc(Nc2nc3ccccc3n3cnnc23)c1	none
O=C1CC(c2ccc3c(c2)OCCO3)Oc2ccc([N+](=O)[O-])cc21 (stereo not given)	Mdm2 MdmX PPI 72.1 | Mdm2-MdmX conf 72.5 | FLuc counter 144.5
Cc1cc(=O)[nH]c(SCC(=O)Nc2nc(-c3ccccc3)cs2)n1	none
CCCCN1/C(=C/c2ccc3ccccc3[n+]2CC)Sc2ccccc21	Mdm2 MdmX PPI 77, Exocytosis inh 74 | Mdm2-MdmX conf 76 | FLuc counter inactive
CNC(=O)/C(C#N)=C/c1cn(CC(=O)NCc2ccco2)c2ccccc12	none
Cc1cccc(-c2noc(-c3ccc4c(c3)OCO4)n2)c1	none
Cc1cc(Oc2ncccc2[N+](=O)[O-])c2cc(Cl)ccc2n1	Mdm2 MdmX PPI 56 | Mdm2-MdmX conf inactive
Oc1cccc(NC(=S)N=Nc2c(O)[nH]c3ccc(Br)cc23)c1	Mdm2 MdmX PPI 56.3 | Mdm2-MdmX conf 46.4 | FLuc counter 57.2
Oc1ccc(NC(=S)N=Nc2c(O)[nH]c3ccc(Br)cc23)cc1	Mdm2 MdmX PPI 69.8 | Mdm2-MdmX conf 73.5 | FLuc counter 42.4
CCN(CC)C(=S)SCC(=O)c1ccccc1	none
CC(=O)c1nn(-c2cccc(Br)c2)cc1C(=O)c1ccc(Cl)cc1	Mdm2 MdmX PPI 53 | Mdm2-MdmX conf inactive
Cc1ccc(-c2nn3c(C)nnc3s2)cc1NCc1c(F)cccc1Cl	Mdm2 MdmX PPI 81 | Mdm2-MdmX conf 66 | FLuc counter 57
CC(C)Cn1c(SCC(=O)Nc2ccc3[nH]c(=O)[nH]c3c2)nc2ccccc2c1=O	none
